Among the data in ChEMBL document CHEMBL3352570, “ST7612AA1, a thioacetate-ω(γ-lactam carboxamide) derivative selected from a novel generation of oral HDAC inhibitors” (J Med Chem, 2014) are solubility, inhibition and IC50 values, retold here.

The source made the active and inactive calls. No cut-off for these calls is given here.

Data set [1] is described as follows: Solubility of the compound in water. Type of data set: physicochemical.
In data set [2] the target is T1, Histone deacetylase 1 (Homo sapiens, UniProt Q13547). Kind of data set: Inhibition of HDAC1 (unknown origin) using fluorogenic tetrapeptide RHKK(Ac) substrate at <50 uM by fluorescence assay. The procedure, abridged: (§1)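 Fluorogenic assay with the tetrapeptide RHKK(Ac) substrate (p53 residues 379–382) at 50 μM.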
T1 sequence (Q13547 whole entry, the tested form may be a part): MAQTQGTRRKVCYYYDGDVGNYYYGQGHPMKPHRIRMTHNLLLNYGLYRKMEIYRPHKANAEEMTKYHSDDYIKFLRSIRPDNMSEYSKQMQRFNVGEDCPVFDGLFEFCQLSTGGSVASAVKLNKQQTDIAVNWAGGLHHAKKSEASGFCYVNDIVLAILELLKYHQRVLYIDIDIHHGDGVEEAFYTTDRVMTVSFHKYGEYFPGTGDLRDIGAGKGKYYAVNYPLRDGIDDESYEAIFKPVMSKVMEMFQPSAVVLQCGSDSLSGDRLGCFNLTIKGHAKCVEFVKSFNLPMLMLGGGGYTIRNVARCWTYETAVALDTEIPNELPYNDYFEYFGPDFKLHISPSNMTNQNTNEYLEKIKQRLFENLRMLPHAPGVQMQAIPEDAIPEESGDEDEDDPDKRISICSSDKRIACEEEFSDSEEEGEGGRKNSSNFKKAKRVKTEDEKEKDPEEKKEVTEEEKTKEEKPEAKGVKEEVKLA
The target in data set [3] is Histone deacetylase 2 (Homo sapiens, UniProt Q92769). Nature of the data set: Inhibition of HDAC2 (unknown origin) using fluorogenic tetrapeptide RHKK(Ac) substrate at <50 uM by fluorescence assay. The procedure, abridged: as §1
Sequence of Histone deacetylase 2 (Q92769 whole entry): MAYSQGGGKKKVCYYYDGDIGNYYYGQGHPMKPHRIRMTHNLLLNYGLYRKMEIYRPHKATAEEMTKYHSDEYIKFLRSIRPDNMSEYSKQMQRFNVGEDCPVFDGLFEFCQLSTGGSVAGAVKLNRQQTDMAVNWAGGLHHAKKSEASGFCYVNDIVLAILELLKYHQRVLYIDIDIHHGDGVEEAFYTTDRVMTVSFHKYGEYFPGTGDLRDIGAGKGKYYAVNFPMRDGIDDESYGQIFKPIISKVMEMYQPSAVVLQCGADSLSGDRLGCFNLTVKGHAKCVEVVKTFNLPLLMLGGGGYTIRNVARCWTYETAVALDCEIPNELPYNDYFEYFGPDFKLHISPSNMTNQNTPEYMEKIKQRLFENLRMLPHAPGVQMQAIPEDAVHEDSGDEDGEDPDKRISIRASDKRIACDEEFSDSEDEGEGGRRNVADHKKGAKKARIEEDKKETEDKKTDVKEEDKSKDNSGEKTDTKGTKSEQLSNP
The target in data set [4] is T2, Histone deacetylase 8 (Homo sapiens, UniProt Q9BY41).
T2 sequence (Q9BY41 whole entry): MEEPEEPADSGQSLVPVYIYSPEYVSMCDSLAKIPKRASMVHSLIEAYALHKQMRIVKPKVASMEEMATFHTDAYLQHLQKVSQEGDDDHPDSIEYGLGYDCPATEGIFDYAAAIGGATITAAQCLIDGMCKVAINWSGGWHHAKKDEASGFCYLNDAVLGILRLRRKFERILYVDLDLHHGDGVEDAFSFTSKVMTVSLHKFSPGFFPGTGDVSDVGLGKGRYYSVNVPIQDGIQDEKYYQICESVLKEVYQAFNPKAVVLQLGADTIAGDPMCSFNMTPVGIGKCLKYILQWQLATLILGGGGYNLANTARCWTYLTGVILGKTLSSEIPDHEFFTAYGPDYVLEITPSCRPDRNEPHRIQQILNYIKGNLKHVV
Kind of data set: Inhibition of HDAC8 (unknown origin) using fluorogenic tetrapeptide RHK(Ac)K(Ac) substrate by fluorescence assay.

Data set [5] concerns the target T3, Histone deacetylase 11 (Homo sapiens, UniProt Q96DB2).
T3 sequence (Q96DB2 whole entry): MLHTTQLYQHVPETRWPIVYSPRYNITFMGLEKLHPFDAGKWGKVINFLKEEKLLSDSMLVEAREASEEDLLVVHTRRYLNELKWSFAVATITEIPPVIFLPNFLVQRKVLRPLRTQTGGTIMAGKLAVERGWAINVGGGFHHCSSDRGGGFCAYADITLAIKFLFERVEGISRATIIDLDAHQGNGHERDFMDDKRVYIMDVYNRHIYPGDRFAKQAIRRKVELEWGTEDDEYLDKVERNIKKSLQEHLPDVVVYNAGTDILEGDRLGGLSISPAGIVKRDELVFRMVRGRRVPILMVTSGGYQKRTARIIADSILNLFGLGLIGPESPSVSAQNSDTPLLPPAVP
Nature of the data set: Inhibition of HDAC11 (unknown origin) using fluorogenic tetrapeptide RHKK(Ac) substrate by fluorescence assay.

The target of data set [6] is T4, Protein deacetylase HDAC6 (Homo sapiens, UniProt Q9UBN7).
T4 sequence (Q9UBN7 whole entry): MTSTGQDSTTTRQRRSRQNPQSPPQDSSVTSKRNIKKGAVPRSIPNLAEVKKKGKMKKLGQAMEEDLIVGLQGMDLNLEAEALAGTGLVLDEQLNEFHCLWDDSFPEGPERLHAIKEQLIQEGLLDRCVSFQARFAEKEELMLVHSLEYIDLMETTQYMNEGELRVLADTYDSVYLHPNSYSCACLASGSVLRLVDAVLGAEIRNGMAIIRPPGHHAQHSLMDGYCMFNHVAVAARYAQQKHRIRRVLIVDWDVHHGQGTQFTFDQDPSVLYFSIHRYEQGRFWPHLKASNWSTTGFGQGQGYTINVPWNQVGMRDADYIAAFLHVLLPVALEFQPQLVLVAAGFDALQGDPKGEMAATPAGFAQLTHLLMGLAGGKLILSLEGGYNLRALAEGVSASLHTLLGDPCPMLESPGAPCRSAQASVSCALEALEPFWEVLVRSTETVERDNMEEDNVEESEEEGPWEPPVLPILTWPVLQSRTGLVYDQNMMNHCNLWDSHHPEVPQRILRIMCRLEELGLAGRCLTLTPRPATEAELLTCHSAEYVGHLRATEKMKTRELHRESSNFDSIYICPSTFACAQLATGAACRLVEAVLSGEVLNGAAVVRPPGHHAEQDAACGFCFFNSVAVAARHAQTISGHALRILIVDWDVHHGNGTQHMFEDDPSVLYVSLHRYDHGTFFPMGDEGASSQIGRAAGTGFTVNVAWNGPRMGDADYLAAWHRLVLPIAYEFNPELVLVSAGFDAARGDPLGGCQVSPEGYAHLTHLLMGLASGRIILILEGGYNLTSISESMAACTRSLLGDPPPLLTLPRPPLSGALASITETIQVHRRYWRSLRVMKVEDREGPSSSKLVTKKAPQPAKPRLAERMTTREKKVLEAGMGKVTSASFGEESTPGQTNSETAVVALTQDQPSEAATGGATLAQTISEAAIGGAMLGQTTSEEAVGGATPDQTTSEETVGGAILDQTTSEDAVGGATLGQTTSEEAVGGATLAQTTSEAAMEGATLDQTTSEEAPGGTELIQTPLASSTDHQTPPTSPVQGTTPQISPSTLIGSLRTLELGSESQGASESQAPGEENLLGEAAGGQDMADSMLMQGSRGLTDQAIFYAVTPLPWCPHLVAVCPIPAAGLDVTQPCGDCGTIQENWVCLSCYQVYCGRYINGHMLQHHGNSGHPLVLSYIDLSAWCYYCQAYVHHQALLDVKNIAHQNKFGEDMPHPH
Nature of the data set: Inhibition of HDAC6 (unknown origin) using fluorogenic tetrapeptide RHKK(Ac) substrate by fluorescence assay.

Data set [7] addresses T5, Polyamine deacetylase HDAC10 (Homo sapiens, UniProt Q969S8).
T5 sequence (Q969S8 whole entry): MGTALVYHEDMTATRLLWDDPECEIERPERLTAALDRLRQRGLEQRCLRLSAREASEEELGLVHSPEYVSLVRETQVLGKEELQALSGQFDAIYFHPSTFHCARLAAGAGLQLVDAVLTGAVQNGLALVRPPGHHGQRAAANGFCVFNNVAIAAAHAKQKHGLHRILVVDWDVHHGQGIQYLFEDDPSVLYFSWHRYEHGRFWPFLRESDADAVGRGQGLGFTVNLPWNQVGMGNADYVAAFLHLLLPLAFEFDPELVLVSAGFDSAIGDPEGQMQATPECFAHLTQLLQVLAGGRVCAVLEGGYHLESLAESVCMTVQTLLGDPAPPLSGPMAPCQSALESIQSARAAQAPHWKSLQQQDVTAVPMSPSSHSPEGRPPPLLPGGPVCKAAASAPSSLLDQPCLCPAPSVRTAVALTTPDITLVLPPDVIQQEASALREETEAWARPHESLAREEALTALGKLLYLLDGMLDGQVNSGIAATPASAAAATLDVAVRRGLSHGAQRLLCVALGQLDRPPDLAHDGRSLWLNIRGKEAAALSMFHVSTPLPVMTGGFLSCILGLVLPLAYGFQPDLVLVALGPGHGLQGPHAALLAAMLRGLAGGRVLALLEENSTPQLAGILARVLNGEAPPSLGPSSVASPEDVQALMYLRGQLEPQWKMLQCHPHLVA
Nature of the data set: Inhibition of HDAC10 (unknown origin) using fluorogenic tetrapeptide RHKK(Ac) substrate by fluorescence assay.

The target of data set [8] is T6, Histone deacetylase 3 (Homo sapiens, UniProt O15379). Nature of the data set: Inhibition of HDAC3 (unknown origin) using fluorogenic tetrapeptide RHKK(Ac) substrate at <50 uM by fluorescence assay. The procedure, abridged:
as §1

In data set [9] the target is T7, Histone deacetylase 8 (Homo sapiens) (UniProt Q9BY41).
T7 sequence (whole entry): T2 sequence (Q9BY41 whole entry)
Kind of data set: Inhibition of HDAC8 (unknown origin) using fluorogenic tetrapeptide RHK(Ac)K(Ac) substrate at <50 uM by fluorescence assay. The procedure, abridged:
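The HDAC8 assay used the diacetylated fluorogenic substrate RHK(Ac)K(Ac) at 50 μM.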

Data set [10] has as its target T8, Protein deacetylase HDAC6 (Homo sapiens) (UniProt Q9UBN7).
T8 sequence (whole entry): T4 sequence (Q9UBN7 whole entry)
Nature of the data set: Inhibition of HDAC6 (unknown origin) using fluorogenic tetrapeptide RHKK(Ac) substrate at <50 uM by fluorescence assay. The procedure, abridged:
as §1

Data set [11] concerns the target T6, Histone deacetylase 3. Kind of data set: Inhibition of HDAC3 (unknown origin) using fluorogenic tetrapeptide RHKK(Ac) substrate by fluorescence assay.
In data set [12] the target is T1, Histone deacetylase 1. Kind of data set: Inhibition of HDAC1 (unknown origin) using fluorogenic tetrapeptide RHKK(Ac) substrate by fluorescence assay.
The nature of data set [13]: Cytotoxicity against human HCT116 cells after 24 hrs by SRB assay. Type of data set: functional, cell-based. The settings on record: HCT-116, 24 h. The procedure, abridged: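 HCT116 cells were cultured in McCoy's 5A with L-glutamine, 10% heat-inactivated FCS and 50 μg/mL gentamicin. After seeding at about 10% confluence and a 24 h recovery, they received drug for 24 h. Drug was washed out and cells were incubated 48 h more before SRB staining. IC50 is the 50% cell-number reduction versus vehicle, from fitted dose–response curves; means of at least two experiments.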
For orientation: In SRB staining, fixed cells bind dye roughly in proportion to their protein.

Data set [14] deals with Histone deacetylase. Nature of the data set: Inhibition of HDAC-mediated histone H4 deacetylation in human NCI-H460 cells after 3 hrs by Western blot analysis. Type of data set: cell-based. The procedure, abridged: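 NCI-H460 cells were plated the day before and treated 3 h across a dose range. Cells were washed with DPBS containing 5 mM NaB and lysed in HNB buffer with 1% NP-40. Histones were acid-extracted from nuclei with 0.4 equiv/L H2SO4 and precipitated with acetone. Blots were probed for acetyl-H4 against total H4. Read-out was ECL and densitometry after normalization; IC50 fitted; means of at least two experiments.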

The subject of data set [15] is NCI-H460. Nature of the data set: Cytotoxicity against human NCI-H460 cells after 24 hrs by SRB assay. Type of data set: functional, cell-based. Conditions: NCI-H460, 24 h. The procedure, abridged:
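NCI-H460 cells were grown in RPMI-1640 with L-glutamine, 10% heat-inactivated FCS and 50 μg/mL gentamicin. Cells were seeded at about 10% confluence and allowed to recover for 24 h. They were exposed to varying concentrations for 24 h, washed, then cultured a further 48 h. Surviving cells were measured by SRB. IC50 is the 50% reduction in cell number versus vehicle, from dose–response curve fitting; means of at least three experiments.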

Data set [16] has as its target Histone deacetylase. Nature of the data set: Inhibition of HDAC-mediated tubulin deacetylation in human NCI-H460 cells after 3 hrs by Western blot analysis. Type of data set: cell-based. The procedure, abridged: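 Cells (NCI-H460) were treated for 3 h with graded concentrations. The cytoplasmic fraction was collected after HNB/1% NP-40 lysis and centrifugation of nuclei at 2000g. This fraction was resolved by SDS-PAGE and probed for acetylated α-tubulin against α-tubulin and β-actin. Bands were detected by ECL and quantified by densitometry after normalization; IC50 fitted; means of at least two experiments.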
Background: Immunoblotting shows a protein as a band on a membrane.

Data set [17] addresses T9, Polyamine deacetylase HDAC10 (Homo sapiens) (UniProt Q969S8).
T9 sequence (whole entry): T5 sequence (Q969S8 whole entry)
Nature of the data set: Inhibition of HDAC10 (unknown origin) using fluorogenic tetrapeptide RHKK(Ac) substrate at <50 uM by fluorescence assay. The procedure, abridged:
as §1

T6 sequence (O15379 whole entry): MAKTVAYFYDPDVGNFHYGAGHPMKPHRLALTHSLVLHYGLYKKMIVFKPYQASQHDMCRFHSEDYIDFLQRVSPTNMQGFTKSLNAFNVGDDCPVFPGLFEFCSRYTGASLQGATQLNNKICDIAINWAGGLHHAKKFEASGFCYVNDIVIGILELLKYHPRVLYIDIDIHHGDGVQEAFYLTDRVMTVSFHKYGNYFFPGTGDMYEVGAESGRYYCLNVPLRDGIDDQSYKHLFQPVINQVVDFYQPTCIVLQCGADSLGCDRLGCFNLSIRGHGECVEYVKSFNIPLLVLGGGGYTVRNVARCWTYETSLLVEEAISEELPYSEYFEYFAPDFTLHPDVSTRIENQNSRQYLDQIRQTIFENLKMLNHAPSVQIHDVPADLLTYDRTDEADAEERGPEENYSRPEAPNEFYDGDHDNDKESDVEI

One may read the solubility as how much of the substance goes into solution per volume. Read a high solubility as a readily soluble substance. `CCOC(=O)SCCCCCCC(=O)Nc1ccccc1` registered a solubility in data set [1] of over 1000 µg/mL.

The term IC50 denotes the concentration that inhibits the measured activity by half. Lower therefore signals greater potency in that assay. `CC(C)(C)OC(=O)N[C@@H](CCCCCS)C(=O)NC1CCCC1`: the inhibition result in data set [2], in data set [3] and in data set [8] was “inactive” in each case. Further, the IC50 in data set [4] turned out to be 44000 nM; in [5], 30700 nM; in data set [6] it was 1120 nM; in data set [7], 5210 nM.

In the case of `O=C(CCCCCCS)N1CCc2ccccc2C1`, the inhibition entry in data set [9], in data set [3] and in data set [10] was “inactive” throughout. In addition, the IC50 in data set [5] worked out at 949 nM; in [11], 35800 nM; in data set [12] it was 1750 nM; in data set [7] it was 2930 nM.

As to `CC(=O)SCCCCC[C@H](NC(=O)[C@@H]1CCCC(=O)N1)C(=O)Nc1ccccc1`, the IC50 in data set [13] stood at 130 nM; in data set [14], 100 nM; in [15] it was 100 nM; in data set [16], 100 nM.

Regarding `O=C1CCC[C@@H](C(=O)N[C@H](CCCCCS)C(=O)Nc2ccccc2)N1`, the inhibition result in data set [9], in [2], in [3] and in [17] was “inactive” each time. The IC50 came out at 14200 nM in [5], 9380 nM in data set [6] and 17100 nM in [11].

On to `CC(=O)SCCCCC[C@H](NC(=O)[C@@H]1CC(=O)N1)C(=O)Nc1ccccc1`, for which the IC50 in data set [13] stood at 86 nM; in data set [14], 31 nM; in data set [15], 50 nM; in [16] it was 50 nM.

With `CC(C)C(=O)SCCCCCCC(=O)Nc1ccccc1`, in data set [1], the solubility was over 1000 µg/mL.

As for `CC(=O)SCCCCCCC(=O)Nc1ccccc1`, the solubility in data set [1] is over 1000 µg/mL.
